Test results taken from ChEMBL document CHEMBL1629653, “CMY-31 and CMY-36 cephalosporinases encoded by ColE1-like plasmids” (Antimicrob Agents Chemother, 2009).

What was measured:
[1] = Activity of CMY-2 by spectrophotometry
Method in brief: (§1)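 CMY β-lactamases purified from sonicated, ultracentrifuge-clarified extracts of E. coli DH5α clones (pB-cmy36, pB-cmy2) by Q- then S-Sepharose ion exchange (>90% pure by SDS-PAGE); steady-state hydrolysis kinetics measured spectrophotometrically, CMY-2 run in parallel.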

[2] = Ratio of Kcat to Km of CMY-2 by spectrophotometry; method in brief: as §1

| SMILES | Km [1] [µM] | kcat [1] [s⁻¹] | kcat/Km [2] [M⁻¹ s⁻¹] |
| --- | --- | --- | --- |
| O=C(Cc1cccs1)N[C@@H]1C(=O)N2C(C(=O)O)=C(/C=C/c3ccc([N+](=O)[O-])cc3[N+](=O)[O-])CS[C@H]12 | 10 | 980 | 9.8e+07 |
| O=C(Cc1cccs1)N[C@@H]1C(=O)N2C(C(=O)[O-])=C(C[n+]3ccccc3)CS[C@H]12 | 120 | 300 | 2.5e+06 |
| CO/N=C(\C(=O)N[C@@H]1C(=O)N2C(C(=O)O)=C(COC(C)=O)CS[C@H]12)c1csc(N)n1 | – | < 0.01 | – |
| CC1(C)S[C@@H]2[C@H](NC(=O)Cc3ccccc3)C(=O)N2[C@H]1C(=O)O | 0.4 | 10 | 2.5e+07 |
